Yeast fitness data for 75 variants are collected here from the RNAGym collection of RNA variant scans (doi:10.1126/science.aae0568).

Fewer inactive variants are shown than the library holds.

Sequences and labels used below:
B1: tRNA (parent)
chain: GUUCCGUUGGCGUAAUGGUAACGCGUCUCCCUCCUAAGGAGAAGACUGCGGGUUCGAGUCCCGUACGGAACG

Variants of B1 are the subject of the data set. The experiment in a line: yeast fitness relative to wild type (ratio to wild type); higher = fitter; tRNA-Arg(CCU), competitive growth, 37 C, YPD. In a few lines: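 Variants of the tRNA-Arg(CCU) gene were chemically synthesised with a 3% per-site mutation rate across 69 sites and placed at the native genomic locus in Saccharomyces cerevisiae. Six parallel replicates of the pooled strains were competed in YPD at 37°C for 24 hours, and gene amplicons from the start and end populations were read by 100-nucleotide paired-end sequencing. Darwinian fitness relative to wild type was derived from changes in genotype frequencies. Genotypes required ≥ 100 starting reads, and estimates < 0.5 were set to 0.5.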
GUUCCGUUGGAGUAAUGGUAACGCGUCUCCCUCCUAAGGAGCAGAGUGCGGGUUCGAGUACCGUACGGAACG: the yeast fitness is no more than 0.5.
The result for GUUCCGUUGGAGUAAUGGUAAAGCGUCUCCCUCCUAAGGAGAAGACUGCGGGUUCGAGUCCCGUACGGAACG reads 0.626; that for GUUCCGUUGGAGUAAUGGUAACGCGUCUCCCUCCUAAGGAGGUGAUUGCGGGUUCGAGUCCCGUACAGCACG, no more than 0.5.
The result for GUUCCGUUGGAGUAAUGGUUACGCGUCUCCCUCCUAAAGAGAAGCCUGCGGGUUCGAGUCCCGUACGGAACG reads no more than 0.5; that for GUUCCGUUGGAGUAAUGGUACCGCGUCUCCCUCCUAAGGAGAAGACUGCGGGAUCGAGUCCUGUACGGAACG, no more than 0.5; that for GUUCCGUUGGAGUAUUGGUAUCGCGUCUCCCUCCUCUGGAGAAGACUGCGGGUUUGAGUCCCGUACGGAACG, no more than 0.5.
With GUUCCGUUGGAGUAAUGGUAAGGCGUCUGCCUCCUAAGGAGAAGACUGCGGGUUCGAGUCUAGUACGGAGCG, the yeast fitness is no more than 0.5.
Regarding GUUCCGUUGGAGUAAUGGUAACGCGUCUCCCUCCUAAGGAGAUGACUGCGGGUUCGAGUCCGGUACGGAUCG, the yeast fitness is no more than 0.5.
The result for GUUCCGUUGGAGUAAUGGUAGCGCGUCUCCCUCCUAAGGGGAAGACUGCGGGUUCGAGUCCCGUACGGAACG reads 0.571; that for GUUCCGUUGGAGUAAUGGUAUCGCGUCUCCCUCCUAAGGAGAAGACUGCGGGUUCGACUCCCGUACGGACCG, no more than 0.5.
Turning to GUUCCGUUGGAGUAAUGGUAGCGCGUCUCCCUCUUAGGGAGAAGACUGCGGGUUCGAGUCCAGUACGGAACG, the yeast fitness is no more than 0.5.
Regarding GUUCCGUUGGAGUAAUGGUAACGCGUCUCCCUCCUAAGGAGAGGACUGCCGGUUCCAGUCCCGUACGGAACG, the yeast fitness was no more than 0.5.
The result for GUUCCGUUGGAGUAAUGGUAACGCGUCUCCCUCCUAAGGAGAGGACUGCGGGUCCGAGUCCCGUCCGGAACG reads no more than 0.5; that for GUUCCGUUGGAGUAAUGGUAAGGCGUCUUCCCCCUAAGGAGAAGACUGCGGGUUCGAGUCCCGUACGGAACG, 0.706.
As for GUUCCGUUGGAGUAAUGGUAACGCGUCUCCCUCCUAAGGAGGAGACUGUGGGUUCGAGUCCCGUCCGGAACG, the yeast fitness is no more than 0.5.
The result for GUUCCGUUGGAGUAAUGGUAACGCGUCUCCCUCCUAAGGAGAUGACUGCGGGUUCGAGUCCCGUAUGGAACG reads no more than 0.5; that for GUUCCGUUGGAGUAAUGGUAACGCGUCUCCCUCCUACGGAGAAGGCUGCGGGUUCGAGUCCCGUACGGAACG, no more than 0.5; that for GUUCCGUUGGAGUAAUGGUAACGCGUCUCCCUCCUGAGGAGAAGACUGCGGGUUCCAGUCCCGUACGGAACG, no more than 0.5.
The result for GUUCCGUUGGAGUAAUGGUAGCGCGUCUCCCUCCUAAGGAGAAGACUGCGGGUUCGAGUCCGGUAUGGAACG reads no more than 0.5.
The result for GUUCCGUUGGAGUAAUGGUAACGCGUCUCCCUCCUAAGGAGCAGACUGCGGGUUCGAAUCCCGUACGGAACG reads 0.742; that for GUUCCGUUGGAGUAAUGGUAGCGCGUCUCCCUCCUAAGGAGAAGACUGCGGGUUGGAGUCCAGUACGGAACG, no more than 0.5; that for GUUCCGUUGGAGUAAUGGUAAUGCGGCUCCCUCCUAAGGUGAAGACUCCGGGUUCGAGUCCCGUACGGAACG, 0.537.
Take GUUCCGUUGGAGUAAUGGUACCGCGUCUCCCUCCUAAGGAGAGGACUGCGGGUUCGAGUUCUGUACGGACCG: the yeast fitness is no more than 0.5.
The result for GUUCCGUUGGAGUAAUGGUAACGCGUCUCCCUCCUAAGGAGAAGACUGCGGGUUCGAGUCCCGUACGGACCG reads 0.593; that for GUUCCGUUGGAGUAAUGGUAACGCGUCUCCCUCCUAAGGAGAAGACUGCGGGUUCGAGUCCCGUACGGAGCG, 0.774; that for GUUCCGUUGGAGUAAUGGUAACGCGUCUCCCUCCUAAGGAGAAGCCUGCGGGCUCGAGUCCCGUACGGAACG, 0.645.
The result for GUUCCGUUGGAGUAAUGGUUACGCGUCUUCCUGCUAAGGAGAAGACUGCGGGUUCGAGUCCCGUACGGAACG reads 0.578; that for GUUCCGUUGGAGUAAUGGUAACGCGUCUCCCUCCUAAGGAGAAGACUGCGGGUUCGGGUCCCGUACGGUACG, no more than 0.5.
The result for GUUCCGUUGGAGUAAUGGUUACGCGUCUCCCUCCUAAGGAGAAGACCGCGGGUUCGAGUGCCGUACGGAACG reads no more than 0.5; that for GUUCCGUUGGAGUAAUGGUAACGCGUCUCCCUCCUGAGGAGACGACUGCGGGUUCGAGUCCCGUACGGUACG, no more than 0.5; that for GUUCCGUUGGAGUAAUGGUAACGCGUCUCCCUCCUAAGGAGGAGACUGCGGGUUCGAGUCCCGUACGGAACG, 0.631.
In the case of GUUCCGUUGGAGUAAUGGUAACGCGUCUCCCUCCUGAGGAGAAGACUGGGGGUUCGAGUUCCGUACGAAACG, the yeast fitness is no more than 0.5.
In the case of GUUCCGUUGGAGUAAUGGUAACGGGUCUCCCUCCUAAGGAGAAGACUGCGGGUUCGAGUCCCGUACGGAACG, the yeast fitness stood at 0.52.
Regarding GUUCCGUUGGAGUAAUGGUACCGCCUCUCCCUCAUUAGGAGAAAACUGCGGGUUCGAGUCCCGUACGGAACG, the yeast fitness is no more than 0.5.
The result for GUUCCGUUGGAGUAAUGGUAACGCGUCUCCCUCCUGAGGAGAAGACUGCGGGUUCGAGUCCCGUACGGCACG reads 0.562.
The result for GUUCCGUUGGAGUAAUGGUCACGCGUCCCCCUCCUAUGGCGAAGACUACGGGUUCGAGUCCCGUACGGAACG reads no more than 0.5; that for GUUCCGUUGGAGUAAUGGUCGCGCGUCUCCCUCCUAAGGAGAAGACCGCGGGUUCCAGUCCCGCACGCAACG, no more than 0.5; that for GUUCCGUUGGAGUAAUGGUAGCGCGUCUCCGUCCUUAGGAGAAGACUGCGGGUUCGAGUCCCGUUCGGAACG, no more than 0.5.
The result for GUUCCGUUGGAGUAAUGGUAACGCGUCUCCCUCCUAAGGAGAAGUCUGCUGGUCCGAGUCCCGAACGGAACG reads no more than 0.5.
As to GUUCCGUUGGAGUAAUGGUAACGCGUCUCCCUCCUAAGGAGAGGACUGCGGGUUCGAGUCCCGUCCGGAACG, the yeast fitness is 0.501.
For the variant GUUCCGUUGGAGUAAUGGUAAGGCGUCUGCCUCCUAAGGAGAAGACUGCGGGAUGGAGUCCCGUACGGAACG, the yeast fitness is no more than 0.5.
The result for GUUCCGUUGGAGUAAUGGUAACGCGUCUCCCUCCUAAGGAGAUGACUGCGGGUUCGAGUCCCGCACGGAACG reads no more than 0.5; that for GUUCCGUUGGAGUAAUGGUAAUGCGUCUCCCUCCUAAGCAGAAGACAGCGGGUUCGAGUCCCGUACGGAACG, no more than 0.5; that for GUUCCGUUGGAGUAAUGGUAACGCGUCUCCCUCCUAAGGAGAAGACUGCGGGUUCGCGUCCCGUACGGAACG, 0.675.
Consider GUUCCGUUGGAGUAAUGGUAACGCGUCUCCCUCCUAAGGAGAAGACUGCGGGUUCGUGUCCCGUACGGAACG, for which the yeast fitness was no more than 0.5.
With GUUCCGUUGGAGUAAUGGUAGGGCGUCUCCCUCCUAGGGAGAAGACUGCGGGUUCGAGUCCCGUACGGAACG, the yeast fitness was no more than 0.5.
In the case of GUUCCGUUGGAGUAAUGGUAAAGCGUCUGCCUCCUAAGGAGAAGACUGCGGGUUCGAGUCCCGUACGGAACG, the yeast fitness came to 0.545.
The result for GUUCCGUUGGAGUAAUGGUAACGCGUCUCCCUCCUAAGGAGAUGACUGUGGGUUCGAGUCCCGUACGGAACG reads 0.548.
The result for GUUCCGUUGGAGUAAUGGUAACGCGUCUCCCUCCUAAGGAGAGGACUGCGGGUUCGACUCCUGUACGGAACG reads no more than 0.5.
As to GUUCCGUUGGAGUAAUGGUAUCGCGUCUCCCUCCUAAGGAGAAGACUGCGGGUUUGAGUCCCGUACGGAACG, the yeast fitness was 0.788.
For the variant GUUCCGUUGGAGUAAUGGUAAUGCGUCUCCCUCCUAAGGAGAAGACUGCGGGUCCGAGUCCCGUACGGAACG, the yeast fitness was no more than 0.5.
As to GUUCCGUUGGAGUAAUGGUAGCGCGUCUCCCUCCUAAGGAGAAGACUGCGGGUUCGAGUCCGGUACGGAACG, the yeast fitness worked out at 0.655.
The result for GUUCCGUUGGAGUAAUGGUAAGGCGUCUCCCUCCUAAGGAGAAGCCUGCAGGUUCGAGUCCCGUACGGAACG reads 0.741.
Take GUUCCGUUGGAGUAAUGGUUAUGCGUCUCCCUCCUAAGGAGAAGACUGCGGGUUCGAGUCCCGUACCGAACG: the yeast fitness is no more than 0.5.
Consider GUUCCGUUGGAGUAUCGGUAUCGCGUCUCCCUCCUCUGGAGAAGACUGCGGGUUCGAGUCCCGUACGGAACG, for which the yeast fitness is no more than 0.5.
For the variant GUUCCGUUGGAGUAAUGGUAUCGCGUCUCCCUCCUAAGGAGAAGACUGCGGGUGCGAGUCCCGUCCGGAACG, the yeast fitness is no more than 0.5.
The result for GUUCCGUUGGAGUAAUGGUAAAGCGUCUGCCUCCUAAGGAGAAGACUGCGGGUUCGAGUCCCGUACGGGACG reads 0.576; that for GUUCCGUUGGAGUAAUGGUAAUGCGUCUCCCUCCUAAGGAGAAGACUGCGGGUUAGAGUCCCGUACGGAACG, no more than 0.5.
In the case of GUUCCGUUGGAGUAAUGGUAACGCGUCUCCCUCCUAAGGGGAAGACUGGGGGUUCGAGUCCGGUACGGAACG, the yeast fitness amounted to 0.794.
The result for GUUCCGUUGGAGUAAUGGUAACGCGUCUCCCUCCUAAGGAGGGGACUGCGGGUUCGAGUCACGUACGGAACG reads no more than 0.5; that for GUUCCGUUGGAGUAAUGGUGACGCGUCUCCCUCCUAAGGAGAAGAUUGCCGGUUCGAGUACCGUACGGACCG, 0.632.
For GUUCCGUUGGAGUAAUGGUAGCGCGUCUCCCUCCUAAGGAGAAGACUGCGGGUUCGAGUCCCGUACGGAACG, the yeast fitness amounted to 0.774.
Take GUUCCGUUGGAGUAAUGGUAGCGCGUCUCCCUCGUAACGAGAAGACUGCGGGUUCGAGUCCGGUACGGCACG: the yeast fitness is no more than 0.5.
With GUUCCGUUGGAGUAAUGGUAACGCGUCUCCCUCCUAAGGGGAAGACUGCGGGUUCGAGUCCCGUAUGGAACG, the yeast fitness was no more than 0.5.
Take GUUCCGUUGGAGUAAUGGUAACGCGUCUCCCUCCUAAGGAGCAGACUGCGAGUUCGAGUCCCGUACGGAACG: the yeast fitness was 0.73.
For the variant GUUCCGUUGGAGUAAUGGUAACGCGUCUCCCUCCUAAGGAGUAGACUGCGGGUUCGAGUCCCGUACGGUACG, the yeast fitness is no more than 0.5.
As to GUUCCGUUGGAGUAAUGGUGACGCGUCUCCCUCCUAAGAAGAAGACUGCGAGAUCGAGUCCCGUAUGGAACG, the yeast fitness is no more than 0.5.
The result for GUUCCGUUGGAGUAAUGGUAACGCGUCUCCCUCCUAAGGGGAUGACUGCGGGUUCGAGGCCCGUACGGAACG reads no more than 0.5; that for GUUCCGUUGGAGUAAUGGUAACGCGUCUCCCUCCUAAGGAGGAGACUGCGGGUUCGAGUCACGUACGGAACG, 0.618; that for GUUCCGUUGGAGUAAUGGUACCGCGUCUCCCUCCUAAGGAGCAGACUGCGGGUUCGAGUCUCGUACGGAACG, no more than 0.5.
The result for GUUCCGUUGGAGUAAUGGUAACGCGUCUCCCUCCUCAGGAGGAGACUGAGGGUUCGAGUCCCGUACGGAACG reads no more than 0.5; that for GUUCCGUUGGAGUAAUGGUACCGCGUCUCCAUCCUAAGGAGAAGAGUGCGGGUUCGAGUCCCGUACGGAACG, no more than 0.5.
With GUUCCGUUGGAGUAAUGGUAACGGGUCUCGCUCCUAAGGAGAAGACUGCGGGUUCGAGUCCCGUACGGAACG, the yeast fitness is 0.599.
For the variant GUUCCGUUGGAGUAAUGGUAACGCGUCUCCCUCCUAAGGAGGUGAUUGCGGGUUCGAGUCCCGUACGGAACG, the yeast fitness is 0.532.
The result for GUUCCGUUGGAGUAAUGGUACCGCGUCACCCUCCUAAGGAGAAGACUGCGGGUUUGAGUCCUGUACCGAACG reads no more than 0.5.
